# How the values were obtained:
# [1] = target: T1, Proteasome subunit beta type-9 (Homo sapiens) (UniProt P28065); assay: Inhibition of human 20S immunoproteasome beta-1 at 50 uM using Ac-PAL-AMC as substrate incubated for 15 mins measured for 45 mins by fluorescence assay relative to control
# T1 sequence (whole entry): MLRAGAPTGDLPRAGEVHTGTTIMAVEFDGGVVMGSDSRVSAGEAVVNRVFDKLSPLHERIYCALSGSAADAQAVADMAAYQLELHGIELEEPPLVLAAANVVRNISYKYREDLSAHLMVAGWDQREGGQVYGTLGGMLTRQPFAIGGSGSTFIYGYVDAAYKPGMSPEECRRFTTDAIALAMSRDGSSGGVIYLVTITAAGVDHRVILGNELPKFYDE
# Summary of the method: (§1)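 Human 20S immunoproteasome (0.3 nM) was given 15 min with compound (0.001-50 μM) in pH 8 buffer of 20 mM Tris-HCl, 10% glycerol, 0.01% SDS, 2% DMSO. Ac-PAL-AMC at 50 μM was the substrate. Fluorescence (ex 360/em 460 nm) was followed 45 min at 37 °C relative to control.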
# [2] = test system: NCI-H727; assay: Cytotoxicity against human NCI-H727 cells assessed as reduction in cell viability after 48 hrs by Hoechst 33342 staining based HCS assay; type: functional
# Summary of the method: (§2)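 Cells were grown at 37 °C, 5% CO2 in medium with 10% FBS, 1% penicillin-streptomycin, 2 mM glutamine: DMEM for HuH7, MDA-MB-231 and fibroblasts, EMEM for Caco2, McCoy's for HCT116, RPMI for PC3 and NCI-H727. 4000 cells/well were seeded and dosed 24 h later at 0.1-25 μM final, from DMSO stocks. After 48 h they were fixed in ethanol/acetic acid and Hoechst-stained nuclei were counted by imaging. Survival is relative to DMSO. EC50 came from dose-response curves.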
# [3] = target: T2, Proteasome Macropain subunit MB1 (Homo sapiens) (UniProt P28074); assay: Inhibition of human 20S constitutive proteasome beta-5 at 50 uM using Suc-LLVY-AMC as substrate incubated for 15 mins measured for 45 mins by fluorescence assay relative to control
# T2 sequence (whole entry): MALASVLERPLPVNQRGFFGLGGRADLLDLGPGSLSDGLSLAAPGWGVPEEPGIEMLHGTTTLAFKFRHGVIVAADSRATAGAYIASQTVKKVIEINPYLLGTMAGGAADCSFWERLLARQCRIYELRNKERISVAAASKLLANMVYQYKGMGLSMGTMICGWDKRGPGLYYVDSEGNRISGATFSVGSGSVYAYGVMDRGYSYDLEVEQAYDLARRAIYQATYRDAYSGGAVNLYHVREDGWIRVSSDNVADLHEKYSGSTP
# Summary of the method: (§3)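 Human 20S cCP or iCP (0.3 nM) was exposed to compound (0.001-50 μM) for 15 min in pH 8 buffer of 20 mM Tris-HCl, 10% glycerol, 0.01% SDS, 2% DMSO. Suc-LLVY-AMC at 20 μM followed. Fluorescence (ex 360/em 460 nm) was read 45 min at 37 °C versus untreated enzyme.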
# [4] = test system: HCT-116; assay: Cytotoxicity against human HCT116 cells assessed as reduction in cell viability after 48 hrs by Hoechst 33342 staining based HCS assay; type: functional; summary of the method: as §2
# [5] = target: T3, Proteasome subunit beta type-9 (Homo sapiens, UniProt P28065); assay: Inhibition of human 20S immunoproteasome beta-1 using Ac-PAL-AMC as substrate incubated for 15 mins measured for 45 mins by fluorescence assay; summary of the method: as §1
# T3 sequence (P28065 whole entry): T1 sequence (whole entry)
# [6] = test system: Huh-7; assay: Cytotoxicity against human HuH7 cells assessed as reduction in cell viability after 48 hrs by Hoechst 33342 staining based HCS assay; type: functional; details: huh-7; summary of the method: as §2
# [7] = test system: Fibroblast; assay: Cytotoxicity against human fibroblasts assessed as reduction in cell viability at 25 uM after 48 hrs by Hoechst 33342 staining based HCS assay
# [8] = test system: PC-3; assay: Cytotoxicity against human PC3 cells assessed as reduction in cell viability after 48 hrs by Hoechst 33342 staining based HCS assay; type: functional; summary of the method: as §2
# [9] = test system: MDA-MB-231; assay: Cytotoxicity against human MDA-MB-231 cells assessed as reduction in cell viability after 48 hrs by Hoechst 33342 staining based HCS assay; type: functional; summary of the method: as §2
# [10] = target: T4, Proteasome subunit beta type-8 (Homo sapiens) (UniProt P28062); assay: Inhibition of human 20S immunoproteasome beta-5 at 50 uM using Suc-LLVY-AMC as substrate incubated for 15 mins measured for 45 mins by fluorescence assay relative to control; summary of the method: as §3
# T4 sequence (whole entry): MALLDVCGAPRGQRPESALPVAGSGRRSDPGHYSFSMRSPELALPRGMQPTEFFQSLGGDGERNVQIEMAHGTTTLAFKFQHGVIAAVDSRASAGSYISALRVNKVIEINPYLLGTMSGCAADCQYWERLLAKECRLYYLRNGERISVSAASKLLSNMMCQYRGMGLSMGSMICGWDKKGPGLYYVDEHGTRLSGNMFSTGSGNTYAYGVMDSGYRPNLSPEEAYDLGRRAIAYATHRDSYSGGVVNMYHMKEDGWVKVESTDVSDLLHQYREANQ
# [11] = target: T5, Proteasome subunit beta type-8 (Homo sapiens, UniProt P28062); assay: Inhibition of human 20S immunoproteasome beta-5 using Suc-LLVY-AMC as substrate incubated for 15 mins measured for 45 mins by fluorescence assay; summary of the method: as §3
# T5 sequence (P28062 whole entry): T4 sequence (whole entry)
# [12] = target: T6, Proteasome Macropain subunit MB1 (Homo sapiens, UniProt P28074); assay: Inhibition of human 20S constitutive proteasome beta-5 using Suc-LLVY-AMC as substrate incubated for 15 mins measured for 45 mins by fluorescence assay; summary of the method: as §3
# T6 sequence (P28074 whole entry): T2 sequence (whole entry)
# [13] = test system: MCF7; assay: Cytotoxicity against human MCF7 cells assessed as reduction in cell viability after 48 hrs by Hoechst 33342 staining based HCS assay; type: functional
# [14] = target: T7, Proteasome component C5 (Homo sapiens) (UniProt P20618); assay: Inhibition of human 20S constitutive proteasome beta-1 at 50 uM using Z-LLE-betaNA as substrate incubated for 15 mins measured for 45 mins by fluorescence assay relative to control
# T7 sequence (whole entry): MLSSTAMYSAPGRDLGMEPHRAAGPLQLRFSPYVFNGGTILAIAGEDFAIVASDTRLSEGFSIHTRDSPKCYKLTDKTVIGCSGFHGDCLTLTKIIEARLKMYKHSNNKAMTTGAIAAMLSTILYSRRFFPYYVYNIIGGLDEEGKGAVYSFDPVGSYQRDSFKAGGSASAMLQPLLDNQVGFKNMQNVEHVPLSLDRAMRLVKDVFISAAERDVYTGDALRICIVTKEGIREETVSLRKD
# Summary of the method: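 Human 20S constitutive proteasome, 0.3 nM, was preincubated 15 min with compound (0.001-50 μM) in pH 8 Tris-HCl 20 mM, 10% glycerol, 0.01% SDS, 2% DMSO. Z-LLE-βNA at 50 μM was added. βNA fluorescence (ex 340/em 404 nm) was monitored 45 min at 37 °C against an untreated control.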
# [15] = test system: Caco-2; assay: Cytotoxicity against human Caco2 cells assessed as reduction in cell viability after 48 hrs by Hoechst 33342 staining based HCS assay; type: functional; summary of the method: as §2
# [16] = target: T8, Proteasome subunit beta type-10 (Homo sapiens) (UniProt P40306); assay: Inhibition of human 20S immunoproteasome beta-2 at 50 uM using BocLRR-AMC as substrate incubated for 15 mins measured for 45 mins by fluorescence assay relative to control
# T8 sequence (whole entry): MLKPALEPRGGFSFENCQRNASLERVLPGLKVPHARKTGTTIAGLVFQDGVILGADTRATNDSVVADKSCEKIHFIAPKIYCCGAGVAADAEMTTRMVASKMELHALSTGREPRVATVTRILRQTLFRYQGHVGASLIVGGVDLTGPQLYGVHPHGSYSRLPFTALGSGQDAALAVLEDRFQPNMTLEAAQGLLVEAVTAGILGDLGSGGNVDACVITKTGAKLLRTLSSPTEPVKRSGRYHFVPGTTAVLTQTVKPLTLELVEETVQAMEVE
# [17] = target: Proteasome Macropain subunit (Homo sapiens) (UniProt P49721); assay: Inhibition of human 20S constitutive proteasome beta-2 at 50 uM using BocLRR-AMC as substrate incubated for 15 mins measured for 45 mins by fluorescence assay relative to control
# Chain of Proteasome Macropain subunit (Homo sapiens) (P49721 whole entry): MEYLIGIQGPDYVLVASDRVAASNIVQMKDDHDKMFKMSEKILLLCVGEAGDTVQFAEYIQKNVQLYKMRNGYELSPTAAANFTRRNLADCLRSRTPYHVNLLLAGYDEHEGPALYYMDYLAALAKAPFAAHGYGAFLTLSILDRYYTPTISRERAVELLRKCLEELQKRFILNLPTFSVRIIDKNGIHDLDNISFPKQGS
# Summary of the method: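 Purified human 20S proteasome (cCP or iCP), 0.3 nM, preincubated 15 min with compound (0.001-50 μM) in pH 8 buffer of 20 mM Tris-HCl, 10% glycerol, 0.005% Triton X-100, 2% DMSO. Then Boc-LRR-AMC at 50 μM was added. AMC fluorescence (ex 360/em 460 nm) was followed 45 min at 37 °C. Activity is relative to an untreated control.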
# [18] = target: T9, Proteasome subunit beta type-10 (Homo sapiens, UniProt P40306); assay: Inhibition of human 20S immunoproteasome beta-2 using BocLRR-AMC as substrate incubated for 15 mins measured for 45 mins by fluorescence assay
# T9 sequence (P40306 whole entry): T8 sequence (whole entry)
# [19] = Homo sapiens, HCT-116, 48 h, read-out: EC50
# [20] = Homo sapiens, MCF7, 48 h, read-out: EC50
# [21] = Homo sapiens, PC-3, 48 h, read-out: EC50
# [22] = Homo sapiens, MDA-MB-231, 48 h, read-out: EC50
# [23] = Homo sapiens, Caco-2, 48 h, read-out: EC50
SMILES,inhibition [1],inhibition [3],IC50 [5],inhibition [10],IC50 [11],IC50 [12],inhibition [14],inhibition [16],inhibition [17],IC50 [18],EC50 ([2]; nci-h727),EC50 [6],Activity [7],EC50 ([15]; caco-2),"EC50 [4, 19]","EC50 [13, 20]","EC50 [8, 21]","EC50 [9, 22]",also measured
CC(C)(C)OC(=O)N[C@@H](Cc1ccc(OCc2ccccc2)cc1)C(=O)N[C@@H](CC(N)=O)C(=O)N[C@@H](C[C@]1(O)C(=O)Nc2ccccc21)C(=O)NCc1ccccc1,> 85%,> 85%,16.1 µM,> 85%,1.6 µM,1.48 µM,> 85%,,,,Not Active,Not Active,Non-Toxic,Not Active,,,,,EC50 ([4]; hct-116): Not Active; EC50 ([8]; pc-3): Not Active; EC50 ([9]; mda-mb-231): Not Active; EC50 ([13]; mcf7): Not Active
C[C@H](NC(=O)[C@H](Cc1ccc(OCc2ccccc2)cc1)NC(=O)OC(C)(C)C)C(=O)N[C@@H](C[C@]1(O)C(=O)Nc2ccccc21)C(=O)NCc1ccccc1,,,,,,,,,,,Not Active,Not Active,Non-Toxic,Not Active,32 µM,26 µM,,,EC50 ([8]; pc-3): Not Active; EC50 ([9]; mda-mb-231): Not Active
C[C@H](NC(=O)[C@H](Cc1ccc(OCc2ccccc2)cc1)NC(=O)OC(C)(C)C)C(=O)N[C@@H](C[C@]1(O)C(=O)Nc2ccccc21)C(=O)NCC(C)(C)C,> 85%,> 85%,21 µM,> 85%,12.6 µM,11.3 µM,> 85%,> 85%,> 85%,30 µM,,,,,,,,,
C[C@H](O)[C@@H](NC(=O)[C@H](Cc1ccc(OCc2ccccc2)cc1)NC(=O)OC(C)(C)C)C(=O)N[C@@H](C[C@]1(O)C(=O)Nc2ccccc21)C(=O)NCc1ccccc1,> 85%,> 85%,8.8 µM,> 85%,0.2 µM,0.125 µM,> 85%,> 85%,> 85%,5.8 µM,Not Active,Not Active,Non-Toxic,,9 µM,9 µM,10 µM,9 µM,"EC50 [15, 23]: 32 µM"

# Further lines, with some results ahead:
inhibition [1],inhibition [3],IC50 [5],inhibition [10],IC50 [11],IC50 [12],inhibition [14],inhibition [16],inhibition [17],IC50 [18],SMILES,EC50 ([2]; nci-h727),EC50 [6],Activity [7],EC50 ([15]; caco-2),"EC50 [4, 19]","EC50 [13, 20]","EC50 [8, 21]","EC50 [9, 22]",also measured
> 85%,> 85%,14 µM,> 85%,0.26 µM,0.35 µM,> 85%,> 85%,> 85%,14.3 µM,C[C@H](NC(=O)Cc1cccc(Oc2ccccc2)c1)C(=O)N[C@@H](C[C@]1(O)C(=O)Nc2ccccc21)C(=O)NCc1ccccc1,,,,,,,,,
> 85%,> 85%,12.5 µM,> 85%,13.2 µM,9.2 µM,> 85%,> 85%,> 85%,21.4 µM,C[C@@H](NC(=O)[C@H](Cc1ccc(OCc2ccccc2)cc1)NC(=O)OC(C)(C)C)C(=O)N[C@@H](C[C@]1(O)C(=O)Nc2ccccc21)C(=O)NCc1ccccc1,,,,,,,,,
> 85%,> 85%,23.8 µM,> 85%,0.0102 µM,0.0071 µM,> 85%,> 85%,> 85%,6.6 µM,C[C@@H](O)[C@@H](NC(=O)c1ccc(OCc2ccccc2)cc1)C(=O)N[C@@H](C[C@]1(O)C(=O)Nc2ccccc21)C(=O)NCc1ccccc1,,Not Active,Non-Toxic,,0.2 µM,0.7 µM,0.4 µM,0.7 µM,"EC50 ([2]; Homo sapiens, NCI-H727, 48 h, read-out: EC50): 2 µM; EC50 [15, 23]: 5 µM"
> 85%,> 85%,52 µM,> 85%,0.17 µM,0.113 µM,> 85%,> 85%,> 85%,28.3 µM,C[C@H](NC(=O)c1ccc(OCc2ccccc2)cc1)C(=O)N[C@@H](C[C@]1(O)C(=O)Nc2ccccc21)C(=O)NCc1ccccc1,Not Active,Not Active,Non-Toxic,Not Active,10 µM,21 µM,24 µM,23 µM,
